Results: ChEMBL document CHEMBL4130581, “Securamine Derivatives from the Arctic Bryozoan Securiflustra securifrons” (J Nat Prod, 2017)
Activity calls are given as the source filed them. No cut-off for these calls is given here.

What was measured:
A2058 [1] = assay: Cytotoxicity in human A2058 cells assessed as reduction in cell survival incubated for 72 hrs by MTS assay; format: functional, cell-based; conditions: A2058, 72 h
Summary of the method: (§1)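 A2058 human melanoma cells grown in D-MEM with 10% FBS and L-alanyl-L-glutamine at 37 °C, 5% CO2. Seeded at 2000 cells/well and allowed to adhere 24 h. Exposed to a range of concentrations for 4, 24, 48 or 72 h. MTS added for 1 h, then absorbance read at 485 nm. Survival normalised to 1% DMSO (negative) and 0.5% Triton X-100 (positive) controls. Triplicate wells, three independent experiments.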

HT-29 [2] = assay: Cytotoxicity in human HT-29 cells assessed as reduction in cell survival incubated for 72 hrs by MTS assay; format: functional, cell-based; conditions: HT-29, 72 h
Summary of the method: (§2)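 HT-29 colon adenocarcinoma cells kept in RPMI with 10% FBS and L-alanyl-L-glutamine at 37 °C, 5% CO2. Seeded at 2000 cells/well and left 24 h before 72 h exposure to various concentrations. MTS reagent for 1 h, then absorbance at 485 nm. Survival scaled between 1% DMSO and 0.5% Triton X-100 controls. IC50 from eight concentration points. Means ± SD of three independent determinations.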

MRC5 [3] = assay: Cytotoxicity in human MRC5 cells assessed as reduction in cell survival incubated for 72 hrs by MTS assay; format: cell-based; conditions: MRC5, 72 h
Summary of the method: (§3)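 Nonmalignant MRC-5 lung fibroblasts in supplemented E-MEM (10% FBS, glutamine, NEAA, pyruvate, bicarbonate) at 37 °C, 5% CO2. Seeded at 4000 cells/well and allowed 24 h to adhere. Exposed to ranging concentrations for 24 or 72 h. MTS added for 1 h, absorbance at 485 nm. Survival normalised to 1% DMSO and 0.5% Triton X-100 controls. Triplicates, three independent experiments.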

MCF7 [4] = assay: Cytotoxicity in human MCF7 cells assessed as reduction in cell survival incubated for 72 hrs by MTS assay; format: functional, cell-based; conditions: MCF7, 72 h
Summary of the method: (§4)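 MCF-7 breast adenocarcinoma cells in E-MEM with 10% FBS, L-alanyl-L-glutamine, nonessential amino acids, sodium pyruvate and sodium bicarbonate at 37 °C, 5% CO2. Plated at 2000 cells/well and left 24 h, then treated 72 h across a concentration range. MTS for 1 h, read at 485 nm. Survival relative to 1% DMSO and 0.5% Triton X-100 controls. IC50 by regression on eight concentrations. Three independent experiments, mean ± SD.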

MRC5 [5] = assay: Cytotoxicity in human MRC5 cells assessed as reduction in cell survival incubated for 24 hrs by MTS assay; format: cell-based; conditions: MRC5, 24 h; summary of the method: as §3
A2058 [6] = assay: Cytotoxicity in human A2058 cells assessed as reduction in cell survival by MTS assay; format: functional, cell-based; conditions: TDE = time-dependent effect; summary of the method: as §1
A2058 [7] = assay: Cytotoxicity in human A2058 cells assessed as reduction in cell survival at 0.313 to 10 uM incubated for 4 hrs by MTS assay; format: functional, cell-based; summary of the method: as §1
A2058 [8] = assay: Cytotoxicity in human A2058 cells assessed as reduction in cell survival incubated for 48 hrs by MTS assay; format: functional, cell-based; conditions: A2058, 48 h; summary of the method: as §1
MCF7 [9] = assay: Cytotoxicity in human MCF7 cells assessed as reduction in cell survival by MTS assay; format: functional, cell-based; conditions: TDE = time-dependent effect; summary of the method: as §4
A2058 [10] = assay: Cytotoxicity in human A2058 cells assessed as reduction in cell survival incubated for 24 hrs by MTS assay; format: functional, cell-based; conditions: A2058, 24 h; summary of the method: as §1
MRC5 [11] = assay: Cytotoxicity in human MRC5 cells assessed as reduction in cell survival by MTS assay; format: cell-based; conditions: TDE = time-dependent effect; summary of the method: as §3
HT-29 [12] = assay: Cytotoxicity in human HT-29 cells assessed as reduction in cell survival by MTS assay; format: functional, cell-based; conditions: TDE = time-dependent effect; summary of the method: as §2

Structure (SMILES): CO[C@H]1[C@H](O)C2=NC(=O)N[C@@]23N2c4cc(Br)c(Br)c(Br)c4[C@H]4CC(=O)N1[C@]42C[C@H](Cl)C3(C)C
- IC50 (A2058 [1]): > 50 µM
- IC50 (HT-29 [2]): > 50 µM
- IC50 (MRC5 [3]): > 50 µM
- IC50 (MCF7 [4]): > 50 µM

Structure (SMILES): CC1(C)[C@@H](Cl)C[C@]23[C@@H]4CC(=O)N2C=CC2=NC(=O)N[C@@]21N3c1cc(Br)c(Br)cc14
- IC50 (A2058 [1]): 2.7 µM
- IC50 (HT-29 [2]): 2.5 µM
- IC50 (MRC5 [3]): 5.3 µM
- IC50 (MCF7 [4]): 2.4 µM

Structure (SMILES): CC1(C)[C@@H](Cl)C[C@]23[C@@H]4CC(=O)N2C=CC2=NC(=O)N[C@@]21N3c1cc(Br)c(Br)c(Br)c14
- IC50 (A2058 [1]): 1.4 µM
- IC50 (MRC5 [5]): > 10 µM
- Activity (A2058 [6]): Tde
- Activity (A2058 [7]): inactive
- IC50 (HT-29 [2]): 1.9 µM
- IC50 (A2058 [8]): 1.8 µM
- IC50 (MRC5 [3]): 2.7 µM
- Activity (MCF7 [9]): Tde
- IC50 (MCF7 [4]): 2.1 µM
- IC50 (A2058 [10]): 2.8 µM
- Activity (MRC5 [11]): Tde
- Activity (HT-29 [12]): Tde

Structure (SMILES): CC1(C)[C@@H](Cl)C[C@]23[C@@H]4CC(=O)N2C=CC2=NC(=O)N[C@@]21N3c1cc(Br)ccc14
- IC50 (A2058 [1]): 20 µM
- IC50 (HT-29 [2]): 21 µM
- IC50 (MRC5 [3]): 30 µM
- IC50 (MCF7 [4]): 23 µM

Structure (SMILES): CC1(C)[C@@H](Cl)C[C@]23[C@@H]4CC(=O)N2C=CC2=NC(=O)N[C@@]21N3c1cc(Br)cc(Br)c14
- IC50 (A2058 [1]): 6.7 µM
- IC50 (HT-29 [2]): 10 µM
- IC50 (MRC5 [3]): 9.6 µM
- IC50 (MCF7 [4]): 8.5 µM
